This is a sample that favours compounds with a hit; in the whole collection about 3.7% have one here.
Arbovirus inh: blocks arbovirus infection; arbovirus infection cell-based antiviral screen; inhibition, % at 10 µM; actives 0.37% (n = 200,000); in the data active means inhibition above about 30%
Mdm2 ligase inh: blocks human Mdm2 ubiquitin ligase activity. Q00987. cell-based MDM2 ubiquitination luciferase reporter, 2 h; 0 = plate control, 100 = twice control, blank-subtracted. signal enhancement, % at 5 µM. actives 0.11% (n = 210,000). AID 1230;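 active means signal enhancement of 30% or more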;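 further: luminescence tracks abundance of the self-degrading MDM2-luciferase fusion protein; higher signal means inhibition of MDM2 E3 ligase activity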
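Test system: mammalian cells stably expressing self-ubiquitinating, self-degrading MDM2 E3–luciferase fusion; Amount: 2000 cells in each well; Medium: DMEM; Schedule: 4 h settle plus 2 h compound, 37 °C; Technique: SteadyLite luciferase luminescence after 15 min room-temperature reagent incubation; Benchmarks: plate control and blank wells.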
PKD1 kinase inh: blocks activity of human protein kinase D1; Q15139; PKD1 kinase fluorescence polarization assay; inhibition, % (concentration not given with the values); actives 0.056% (n = 200,000); in the data active means inhibition above about 50%
KCC2 mod: modulates chloride dependent transport by human KCC2. Q9H2X9. KCC2 cells, thallium flux FluoZin-2 fluorescence. B-score of Tl+ flux slope (higher = more flux/activation; lower = inhibition) at 10 µM. actives 2.2% (n = 190,000). AID 1456;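 active means thallium flux slope and its plate-corrected score both differing from the plate sample mean at a set confidence after two filtering rounds, in either direction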;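 further: slope of fluorescence scaled to starting intensity during 10 to 20 s after thallium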
m-calpain inh: blocks pig calpain II enzyme activity. actives 0.37% (n = 220,000). inhibition, % at 16 µM. AID 1236. purified calpain II, fluorogenic peptide substrate, 30 min;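 active means inhibition above about 50%, limit read from the data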
ROMK mod: modulators of human ROMK potassium channel; P48048; Tet-inducible ROMK, thallium flux fluorescence; actives lie on both sides; B-score at 10 µM; actives 2% (n = 130,000); AID 1918;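 active means signal ratio slope over the read window, or its plate-corrected B-score, at least 3 SD from the plate mean, either direction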;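 further: B-score of the F/F0 ratio slope over 7 to 12 s after thallium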
The depositor's hits bear a star.

For CCN(Cc1ccccc1)C(=O)c1ccc(Cl)cc1[N+](=O)[O-] the results were Arbovirus inh -8, Mdm2 ligase inh -12, PKD1 kinase inh -5, KCC2 mod -0.3, m-calpain inh -1 and ROMK mod -0.72.
`COc1ccc2[nH]c3c4c(ccc3c2c1)C(=O)C=CC4=O` gave Mdm2 ligase inh 32*, KCC2 mod -0.06 and m-calpain inh 4.
Cc1cc([N+](=O)[O-])nn1CCCC(=O)Nc1cc(Oc2ccccc2)cc([N+](=O)[O-])c1 was read as Arbovirus inh -26, Mdm2 ligase inh 6, PKD1 kinase inh 0, KCC2 mod -0.21, m-calpain inh 56* and ROMK mod 0.095.
For COc1ccc(N=C2C(=O)N3c4c(cccc42)C(C)=CC3(C)C)cc1 the results were Arbovirus inh -10, Mdm2 ligase inh 0, PKD1 kinase inh -12, KCC2 mod -1 and m-calpain inh 26.
CCCN(Cc1ccccc1)C(=S)NC(=O)c1ccccc1[N+](=O)[O-] was read as Arbovirus inh -5, Mdm2 ligase inh 24, PKD1 kinase inh -10, KCC2 mod 70*, m-calpain inh 0 and ROMK mod 4.5*.
For O=C(NC1CCCC1)C(c1ccncc1)N(CCCN1CCOCC1)C(=O)c1ccc(-c2ccccc2)[nH]1 (stereo unspecified) the results were Arbovirus inh 11, Mdm2 ligase inh 0, PKD1 kinase inh -5, KCC2 mod -2, m-calpain inh -21 and ROMK mod -0.48.
Screening CC(C)CN(C(=O)COC(=O)c1c(Cl)ccc(Cl)c1Cl)C1CCS(=O)(=O)C1 (stereo unspecified) returned Arbovirus inh -10, Mdm2 ligase inh -32, PKD1 kinase inh -9, KCC2 mod -0.74, m-calpain inh 7 and ROMK mod 0.016.
For S=c1[nH]c(-c2ccccc2)cs1 the results were Arbovirus inh 5, Mdm2 ligase inh -8, PKD1 kinase inh -5, KCC2 mod 50*, m-calpain inh -3 and ROMK mod 2.5*.
Screening Cc1ccc(-c2cc(C(=O)Nc3ccc(S(=O)(=O)Nc4cc(C)on4)cc3)c3ccccc3n2)c(C)c1 returned Arbovirus inh 0, Mdm2 ligase inh 13, PKD1 kinase inh -2, KCC2 mod -1.2, m-calpain inh -30 and ROMK mod 1.9.
O=C(O)C(Cc1ccccc1)N=Cc1c(O)c2ccccc2oc1=O (stereo unspecified) was read as Arbovirus inh 31*, Mdm2 ligase inh -14, PKD1 kinase inh 5, KCC2 mod -1.7, m-calpain inh -3 and ROMK mod -0.052.
`O=C1OCC2=C1C(c1ccc(F)cc1)c1cc3c(cc1N2)OCO3` (stereo unspecified) gave Arbovirus inh -14, Mdm2 ligase inh -11, PKD1 kinase inh -6, KCC2 mod -0.0097, m-calpain inh -238 and ROMK mod 2.8*.
For CCCCNC(=S)NC(=O)c1ccc(Cl)cc1Cl the results were Arbovirus inh 6, Mdm2 ligase inh -8, PKD1 kinase inh -2, KCC2 mod 5.3* and m-calpain inh 48.
For CCN(CC)C(=O)Oc1cc(=O)n(C)c2ccccc12 the results were Arbovirus inh -2, Mdm2 ligase inh 1, PKD1 kinase inh -9, KCC2 mod 0.54, m-calpain inh -5 and ROMK mod -0.026.
COC(=O)c1ccc(/C=N/NC(=O)CC(=O)NCc2cccnc2)cc1 was read as Arbovirus inh 3, Mdm2 ligase inh 3, PKD1 kinase inh -3, KCC2 mod 0.35, m-calpain inh 14 and ROMK mod 0.35.
For CCCC1=NN2C(=N)/C(=C\c3cc(C)n(Cc4ccccc4)c3C)C(=O)N=C2S1 the results were Mdm2 ligase inh -12, KCC2 mod 1 and m-calpain inh -28.
`CCn1c(SCC(N)=O)nc2c(c1=O)C1(CCCC1)Cc1ccccc1-2` gave Arbovirus inh -2, Mdm2 ligase inh -11, PKD1 kinase inh 0, KCC2 mod 3.6*, m-calpain inh 18 and ROMK mod -1.2.
`O=C1N/C(=C\c2nc3ccccc3s2)c2ccccc21` gave Mdm2 ligase inh -67, KCC2 mod 0.24 and m-calpain inh -6.
CCOc1ccc(N/C(SCc2cccc([N+](=O)[O-])c2)=C(/C#N)C(N)=O)cc1 was read as Arbovirus inh -11, Mdm2 ligase inh 3, PKD1 kinase inh -2, KCC2 mod 0.77, m-calpain inh 2 and ROMK mod -2.2.
COC(=O)c1ccccc1NC(=O)CN1CCC(NC(=O)c2ccccc2C)CC1 was read as Arbovirus inh 83*, Mdm2 ligase inh -21, PKD1 kinase inh -5, KCC2 mod -0.14 and m-calpain inh -1.
Screening CC1CCCC(NC(=O)CSc2nnnn2C)C1C (stereo unspecified) returned Arbovirus inh 1, Mdm2 ligase inh -1, PKD1 kinase inh -2, KCC2 mod 0.071 and m-calpain inh -50.
`O=C(OCc1c(Cl)nc2sccn12)c1cc2c(s1)CCCC2` gave Arbovirus inh 4, Mdm2 ligase inh -13, PKD1 kinase inh -10, KCC2 mod -0.092 and m-calpain inh 4.
`Cc1cc(/C(N)=N/OC(=O)c2cccc(Cl)c2)no1` gave Mdm2 ligase inh -21, KCC2 mod -0.02 and m-calpain inh -9.
Screening COc1ccc(NC(=O)Cn2c(=O)sc3ccccc32)cc1 returned Arbovirus inh -1, Mdm2 ligase inh -10, PKD1 kinase inh 1, KCC2 mod 1.7, m-calpain inh 6 and ROMK mod 0.94.
`C=CCc1cc(Cl)ccc1OCCOCCN(C)C` gave Arbovirus inh -11, Mdm2 ligase inh -17, PKD1 kinase inh -3, KCC2 mod -0.29, m-calpain inh 11 and ROMK mod -1.
Screening N#CCSc1n[nH]c2nc3c(c(=O)n12)C1(CCCC1)Cc1ccccc1-3 returned Arbovirus inh 13, Mdm2 ligase inh -15, PKD1 kinase inh -6, KCC2 mod -3.5* and m-calpain inh inactive.
For OC(CNC1CCCCC1)CNC1CCCCC1 the results were Arbovirus inh 39*, Mdm2 ligase inh -5, PKD1 kinase inh -11, KCC2 mod 0.35, m-calpain inh -10 and ROMK mod 0.015.
Screening O=c1oc2ccccc2nc1/C=C(\O)c1ccc(Br)cc1 returned Mdm2 ligase inh -5, KCC2 mod -1, m-calpain inh 18 and ROMK mod 0.36.
`CCOC(=O)N1CCC2(CC1)C(C#N)=C(N)Oc1n[nH]c(CSc3ccc(C)cc3)c12` gave Arbovirus inh -2, Mdm2 ligase inh -14, PKD1 kinase inh -7, KCC2 mod -0.64, m-calpain inh 91* and ROMK mod 0.18.
For NC1=NC[C@H](c2ccccc2)N1CCCCC1CCCCC1 the results were Mdm2 ligase inh 6, KCC2 mod 0.66 and m-calpain inh 3.
CC(C)(C)C(=O)NC1(C(F)(F)F)NC(=O)N(c2ccccc2F)C1=O (stereo unspecified) was read as Mdm2 ligase inh -15, KCC2 mod 0.52 and m-calpain inh -19.
